Experimental data as given in ChEMBL document CHEMBL2321753, “Synthesis and biological evaluation of radioiodinated quinacrine-based derivatives for SPECT imaging of Aβ plaques” (Eur J Med Chem, 2013).

Legend:
[1] = system: Liver; assay: Biodistribution in ddY mouse liver at 0.1 to 0.4 uCi, iv after 30 mins by gamma counting; type: ADME, organism-based; conditions: in vivo, 0.5 h
How it was run: (§1)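 [125I]ligand (0.1–0.4 µCi) in 100 µL PBS (pH 7.4) containing 30 µL DMSO, injected into the tail vein of ddY mice (5 weeks, 22–25 g). Mice sacrificed at 2, 10, 30 and 60 min. Organs removed, weighed and gamma-counted. Values are % injected dose per gram, except stomach as % dose per organ. Mean (SD) of 3–6 mice per time point.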

[2] = system: Heart; assay: Biodistribution in ddY mouse heart at 0.1 to 0.4 uCi, iv after 10 mins by gamma counting; type: ADME, organism-based; conditions: in vivo; how it was run: as §1
[3] = system: Brain; assay: Biodistribution in ddY mouse brain at 0.1 to 0.4 uCi, iv after 60 mins by gamma counting; type: ADME, organism-based; conditions: in vivo, 1 h; how it was run: as §1
[4] = system: Kidney; assay: Biodistribution in ddY mouse kidney at 0.1 to 0.4 uCi, iv after 60 mins by gamma counting; type: ADME, organism-based; conditions: in vivo, 1 h; how it was run: as §1
[5] = system: Brain; assay: Ratio of drug level in brain after 2 mins to brain after 60 mins in ddY mouse brain at 0.1 to 0.4 uCi, iv; type: ADME, organism-based; conditions: in vivo
How it was run: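 ddY mice (5 weeks, 22–25 g) given [125I]ligand (0.1–0.4 µCi) iv in PBS/DMSO. Brain radioactivity (% dose/g) measured by gamma counting at 2 and 60 min, and the 2 min/60 min ratio taken as a washout index.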

[6] = system: Blood; assay: Biodistribution in ddY mouse blood at 0.1 to 0.4 uCi, iv after 60 mins by gamma counting; type: ADME, organism-based; conditions: in vivo, 1 h; how it was run: as §1
[7] = system: Blood; assay: Biodistribution in ddY mouse blood at 0.1 to 0.4 uCi, iv after 2 mins by gamma counting; type: ADME, organism-based; conditions: in vivo; how it was run: as §1
[8] = system: Liver; assay: Biodistribution in ddY mouse liver at 0.1 to 0.4 uCi, iv after 60 mins by gamma counting; type: ADME, organism-based; conditions: in vivo, 1 h; how it was run: as §1
[9] = system: Brain; assay: Biodistribution in ddY mouse brain at 0.1 to 0.4 uCi, iv after 2 mins by gamma counting; type: ADME, organism-based; conditions: in vivo; how it was run: as §1
[10] = system: Spleen; assay: Biodistribution in ddY mouse spleen at 0.1 to 0.4 uCi, iv after 60 mins by gamma counting; type: ADME, organism-based; conditions: in vivo, 1 h; how it was run: as §1
[11] = system: Stomach; assay: Biodistribution in ddY mouse stomach assessed per organ at 0.1 to 0.4 uCi, iv after 30 mins by gamma counting; type: ADME, organism-based; conditions: in vivo, 0.5 h; how it was run: as §1
[12] = system: Blood; assay: Biodistribution in ddY mouse blood at 0.1 to 0.4 uCi, iv after 10 mins by gamma counting; type: ADME, organism-based; conditions: in vivo; how it was run: as §1
[13] = system: Kidney; assay: Biodistribution in ddY mouse kidney at 0.1 to 0.4 uCi, iv after 2 mins by gamma counting; type: ADME, organism-based; conditions: in vivo; how it was run: as §1
[14] = system: Lung; assay: Biodistribution in ddY mouse lung at 0.1 to 0.4 uCi, iv after 60 mins by gamma counting; type: ADME, organism-based; conditions: in vivo, 1 h; how it was run: as §1
[15] = system: Spleen; assay: Biodistribution in ddY mouse spleen at 0.1 to 0.4 uCi, iv after 2 mins by gamma counting; type: ADME, organism-based; conditions: in vivo; how it was run: as §1
[16] = system: Pancreas; assay: Biodistribution in ddY mouse pancreas at 0.1 to 0.4 uCi, iv after 10 mins by gamma counting; type: ADME, organism-based; conditions: in vivo; how it was run: as §1
[17] = system: Pancreas; assay: Biodistribution in ddY mouse pancreas at 0.1 to 0.4 uCi, iv after 60 mins by gamma counting; type: ADME, organism-based; conditions: in vivo, 1 h; how it was run: as §1
[18] = system: Intestine; assay: Biodistribution in ddY mouse intestine at 0.1 to 0.4 uCi, iv after 60 mins by gamma counting; type: ADME, organism-based; conditions: in vivo, 1 h; how it was run: as §1
[19] = system: Pancreas; assay: Biodistribution in ddY mouse pancreas at 0.1 to 0.4 uCi, iv after 2 mins by gamma counting; type: ADME, organism-based; conditions: in vivo; how it was run: as §1
[20] = system: Kidney; assay: Biodistribution in ddY mouse kidney at 0.1 to 0.4 uCi, iv after 30 mins by gamma counting; type: ADME, organism-based; conditions: in vivo, 0.5 h; how it was run: as §1
[21] = system: Heart; assay: Biodistribution in ddY mouse heart at 0.1 to 0.4 uCi, iv after 2 mins by gamma counting; type: ADME, organism-based; conditions: in vivo; how it was run: as §1
[22] = system: Heart; assay: Biodistribution in ddY mouse heart at 0.1 to 0.4 uCi, iv after 60 mins by gamma counting; type: ADME, organism-based; conditions: in vivo, 1 h; how it was run: as §1
[23] = system: Brain; assay: Biodistribution in ddY mouse brain at 0.1 to 0.4 uCi, iv after 30 mins by gamma counting; type: ADME, organism-based; conditions: in vivo, 0.5 h; how it was run: as §1
[24] = system: Stomach; assay: Biodistribution in ddY mouse stomach assessed per organ at 0.1 to 0.4 uCi, iv after 60 mins by gamma counting; type: ADME, organism-based; conditions: in vivo, 1 h; how it was run: as §1
[25] = system: Intestine; assay: Biodistribution in ddY mouse intestine at 0.1 to 0.4 uCi, iv after 2 mins by gamma counting; type: ADME, organism-based; conditions: in vivo; how it was run: as §1
[26] = system: Pancreas; assay: Biodistribution in ddY mouse pancreas at 0.1 to 0.4 uCi, iv after 30 mins by gamma counting; type: ADME, organism-based; conditions: in vivo, 0.5 h; how it was run: as §1
[27] = system: Stomach; assay: Biodistribution in ddY mouse stomach assessed per organ at 0.1 to 0.4 uCi, iv after 2 mins by gamma counting; type: ADME, organism-based; conditions: in vivo; how it was run: as §1
[28] = system: Heart; assay: Biodistribution in ddY mouse heart at 0.1 to 0.4 uCi, iv after 30 mins by gamma counting; type: ADME, organism-based; conditions: in vivo, 0.5 h; how it was run: as §1
[29] = system: Spleen; assay: Biodistribution in ddY mouse spleen at 0.1 to 0.4 uCi, iv after 30 mins by gamma counting; type: ADME, organism-based; conditions: in vivo, 0.5 h; how it was run: as §1
[30] = system: Lung; assay: Biodistribution in ddY mouse lung at 0.1 to 0.4 uCi, iv after 30 mins by gamma counting; type: ADME, organism-based; conditions: in vivo, 0.5 h; how it was run: as §1
[31] = system: Liver; assay: Biodistribution in ddY mouse liver at 0.1 to 0.4 uCi, iv after 10 mins by gamma counting; type: ADME, organism-based; conditions: in vivo; how it was run: as §1
[32] = system: Liver; assay: Biodistribution in ddY mouse liver at 0.1 to 0.4 uCi, iv after 2 mins by gamma counting; type: ADME, organism-based; conditions: in vivo; how it was run: as §1
[33] = system: Intestine; assay: Biodistribution in ddY mouse intestine at 0.1 to 0.4 uCi, iv after 30 mins by gamma counting; type: ADME, organism-based; conditions: in vivo, 0.5 h; how it was run: as §1
[34] = system: Lung; assay: Biodistribution in ddY mouse lung at 0.1 to 0.4 uCi, iv after 10 mins by gamma counting; type: ADME, organism-based; conditions: in vivo; how it was run: as §1
[35] = system: Lung; assay: Biodistribution in ddY mouse lung at 0.1 to 0.4 uCi, iv after 2 mins by gamma counting; type: ADME, organism-based; conditions: in vivo; how it was run: as §1
[36] = system: Stomach; assay: Biodistribution in ddY mouse stomach assessed per organ at 0.1 to 0.4 uCi, iv after 10 mins by gamma counting; type: ADME, organism-based; conditions: in vivo; how it was run: as §1
[37] = system: Blood; assay: Biodistribution in ddY mouse blood at 0.1 to 0.4 uCi, iv after 30 mins by gamma counting; type: ADME, organism-based; conditions: in vivo, 0.5 h; how it was run: as §1
[38] = system: Spleen; assay: Biodistribution in ddY mouse spleen at 0.1 to 0.4 uCi, iv after 10 mins by gamma counting; type: ADME, organism-based; conditions: in vivo; how it was run: as §1
[39] = system: Intestine; assay: Biodistribution in ddY mouse intestine at 0.1 to 0.4 uCi, iv after 10 mins by gamma counting; type: ADME, organism-based; conditions: in vivo; how it was run: as §1
[40] = system: Brain; assay: Biodistribution in ddY mouse brain at 0.1 to 0.4 uCi, iv after 10 mins by gamma counting; type: ADME, organism-based; conditions: in vivo; how it was run: as §1
[41] = system: Kidney; assay: Biodistribution in ddY mouse kidney at 0.1 to 0.4 uCi, iv after 10 mins by gamma counting; type: ADME, organism-based; conditions: in vivo; how it was run: as §1
[42] = n-octanol-sodium phosphate buffer partition co-efficient, log D of the compound at pH 7.4 by shake flask method; type: physicochemical
How it was run: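 Shake-flask partition between n-octanol and sodium phosphate buffer, pH 7.4, shaken 10 min at room temperature, then centrifuged. Weighed 0.5 mL samples of each layer counted. log D from the ratio of cpm per gram of octanol to cpm per gram of buffer; n = 3.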

COc1ccc2nc3cc([125I])ccc3c(OC)c2c1
Drug uptake [1]: 13.65 % ID/g
Drug uptake [2]: 1.82 % ID/g
Drug uptake [3]: 0.37 % ID/g
Drug uptake [4]: 2.77 % ID/g
Ratio [5]: 11.9
Drug uptake [6]: 1.77 % ID/g
Drug uptake [7]: 2.14 % ID/g
Drug uptake [8]: 5.8 % ID/g
Drug uptake [9]: 4.41 % ID/g
Drug uptake [10]: 1.24 % ID/g
Drug uptake [11]: 5.97 %ID
Drug uptake [12]: 2.19 % ID/g
Drug uptake [13]: 8.07 % ID/g
Drug uptake [14]: 2.04 % ID/g
Drug uptake [15]: 3.75 % ID/g
Drug uptake [16]: 2.03 % ID/g
Drug uptake [17]: 1.1 % ID/g
Drug uptake [18]: 20.17 % ID/g
Drug uptake [19]: 5.41 % ID/g
Drug uptake [20]: 4.41 % ID/g
Drug uptake [21]: 5.83 % ID/g
Drug uptake [22]: 1.1 % ID/g
Drug uptake [23]: 0.82 % ID/g
Drug uptake [24]: 4.36 %ID
Drug uptake [25]: 2.59 % ID/g
Drug uptake [26]: 1.33 % ID/g
Drug uptake [27]: 1.86 %ID
Drug uptake [28]: 1.59 % ID/g
Drug uptake [29]: 1.87 % ID/g
Drug uptake [30]: 3.28 % ID/g
Drug uptake [31]: 20.85 % ID/g
Drug uptake [32]: 18.77 % ID/g
Drug uptake [33]: 16.78 % ID/g
Drug uptake [34]: 3.37 % ID/g
Drug uptake [35]: 5.95 % ID/g
Drug uptake [36]: 3.51 %ID
Drug uptake [37]: 2.59 % ID/g
Drug uptake [38]: 2.12 % ID/g
Drug uptake [39]: 6.41 % ID/g
Drug uptake [40]: 2.14 % ID/g
Drug uptake [41]: 4.69 % ID/g

COc1ccc2nc3cc([125I])ccc3c(N(C)C)c2c1
Drug uptake [1]: 16.43 % ID/g
Drug uptake [2]: 11.2 % ID/g
Drug uptake [3]: 0.23 % ID/g
Drug uptake [4]: 16.34 % ID/g
Drug uptake [6]: 0.64 % ID/g
Drug uptake [7]: 4.76 % ID/g
Drug uptake [8]: 12.55 % ID/g
Drug uptake [9]: 0.33 % ID/g
Drug uptake [10]: 11.22 % ID/g
Drug uptake [11]: 2.21 %ID
Drug uptake [12]: 1.97 % ID/g
Drug uptake [13]: 16.71 % ID/g
Drug uptake [14]: 21.84 % ID/g
Drug uptake [15]: 6.94 % ID/g
Drug uptake [16]: 6.5 % ID/g
Drug uptake [17]: 9.81 % ID/g
Drug uptake [18]: 6.5 % ID/g
Drug uptake [19]: 5.21 % ID/g
Drug uptake [20]: 21.56 % ID/g
Drug uptake [21]: 16.28 % ID/g
Drug uptake [22]: 4.33 % ID/g
Drug uptake [23]: 0.28 % ID/g
Drug uptake [24]: 1.4 %ID
Drug uptake [25]: 2.22 % ID/g
logD [42]: 2.19
Drug uptake [26]: 7.85 % ID/g
Drug uptake [27]: 1.37 %ID
Drug uptake [28]: 9.08 % ID/g
Drug uptake [29]: 14.49 % ID/g
Drug uptake [30]: 46.47 % ID/g
Drug uptake [31]: 11.77 % ID/g
Drug uptake [32]: 10.85 % ID/g
Drug uptake [33]: 5.33 % ID/g
Drug uptake [34]: 57.02 % ID/g
Drug uptake [35]: 79.34 % ID/g
Drug uptake [36]: 2.18 %ID
Drug uptake [37]: 1.26 % ID/g
Drug uptake [38]: 9.65 % ID/g
Drug uptake [39]: 3.13 % ID/g
Drug uptake [40]: 0.26 % ID/g
Drug uptake [41]: 18.16 % ID/g
